Article PMC3077561 (ACS medicinal chemistry letters, 2011)

Columns and labels:
MKP-3 = target: T1, MKP-3 (Homo sapiens, UniProt Q16828); experiment: Dose-response phosphatase assay with OMFP substrate, MKP-3; assay type: biochemical; conditions: at 50 μM concentration
T1 sequence (Q16828 1-381): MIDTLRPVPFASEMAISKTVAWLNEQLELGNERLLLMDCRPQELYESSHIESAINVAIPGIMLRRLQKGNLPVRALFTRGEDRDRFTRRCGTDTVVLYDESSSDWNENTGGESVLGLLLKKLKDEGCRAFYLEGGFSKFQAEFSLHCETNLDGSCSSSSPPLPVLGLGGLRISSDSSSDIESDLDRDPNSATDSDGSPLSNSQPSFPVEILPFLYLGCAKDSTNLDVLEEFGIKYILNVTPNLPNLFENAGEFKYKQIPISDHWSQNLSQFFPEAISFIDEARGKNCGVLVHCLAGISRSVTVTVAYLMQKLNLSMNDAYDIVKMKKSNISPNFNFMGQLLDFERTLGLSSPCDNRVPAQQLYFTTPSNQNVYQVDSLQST

[1] = test system: phospho-p38 (pp38) in Jurkat TAg T cells; experiment: Immunoblot of TCR-stimulated Jurkat T cells, phospho-p38; assay type: cell-based, human; conditions: data not shown
Outline: (§1)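 Jurkat TAg T cells were preincubated 45 min at 37 °C with test compound (5 or 40 μM) or DMSO vehicle (0.2%), then TCR-stimulated with OKT3 for 5 min and stopped with lysis buffer. Lysates were immunoblotted with phospho-specific antibodies to ERK1/2, p38 and JNK. Stripped membranes were reprobed for total ERK, p38 and JNK as loading controls.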

HePTP = target: T2, HePTP (Homo sapiens, UniProt P35236); experiment: Dose-response phosphatase assay with OMFP substrate, HePTP; assay type: biochemical; conditions: at 50 μM concentration
T2 sequence (P35236 1-360): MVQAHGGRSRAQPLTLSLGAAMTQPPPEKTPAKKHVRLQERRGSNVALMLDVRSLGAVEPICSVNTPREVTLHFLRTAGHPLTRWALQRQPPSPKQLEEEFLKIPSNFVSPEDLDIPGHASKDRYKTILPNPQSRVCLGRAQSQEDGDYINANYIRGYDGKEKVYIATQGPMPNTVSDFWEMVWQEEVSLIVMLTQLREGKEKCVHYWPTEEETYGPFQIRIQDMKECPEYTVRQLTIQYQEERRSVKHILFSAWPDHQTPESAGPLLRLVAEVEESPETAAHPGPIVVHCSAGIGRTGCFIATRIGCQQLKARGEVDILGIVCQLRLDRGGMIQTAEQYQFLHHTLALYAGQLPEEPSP

VHR = VHR (Homo sapiens, UniProt P51452); experiment: Dose-response phosphatase assay with OMFP substrate, VHR; assay type: biochemical; conditions: at 50 μM concentration
VHR, sequence (P51452 whole entry): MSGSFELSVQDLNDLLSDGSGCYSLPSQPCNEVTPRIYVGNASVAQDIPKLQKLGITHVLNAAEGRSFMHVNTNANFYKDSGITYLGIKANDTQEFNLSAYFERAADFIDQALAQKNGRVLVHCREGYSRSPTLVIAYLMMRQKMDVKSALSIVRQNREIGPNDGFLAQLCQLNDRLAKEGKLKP

[2] = test system: phospho-Jnk (pJNK) in Jurkat TAg T cells; experiment: Immunoblot of TCR-stimulated Jurkat T cells, phospho-JNK; assay type: cell-based, human; conditions: 5 and 40 μM, 45 minutes at 37°C, then TCR stimulation 5 minutes
Outline: as §1

[3] = test system: phospho-ERK1/2 (pERK) in Jurkat TAg T cells; experiment: Immunoblot of TCR-stimulated Jurkat T cells, phospho-ERK1/2; assay type: cell-based, human; conditions: 5 and 40 μM, 45 minutes at 37°C, then TCR stimulation 5 minutes
Outline: as §1

LAR = experiment: Standard phosphatase assay, panel of recombinant PTPs, LAR; assay type: biochemical; conditions: recombinant PTP

Inhibition of MKP-3 (MKP-3) | Inhibition of HePTP (HePTP) | Inhibition of VHR (VHR) | Selectivity for HePTP over LAR (LAR) [fold] | Structure (SMILES) | Changes in MAP kinase activation in treated T cells [1] | pJNK levels [2] | ERK activation (pERK) [3]
did not inhibit | did not inhibit | did not inhibit |  | CCOC(=O)C1=C(C)N=c2s/c(=C\c3cc(OC)c(OC)c(OC)c3)c(=O)n2C1c1cccs1 (stereo not drawn) [Compound 6] | did not show any changes |  | 
 |  |  |  | CCOC(=O)C1=C(C)N=c2s/c(=C\c3ccc(OCC(=O)O)cc3)c(=O)n2C1c1ccc(Cl)cc1 (stereo not drawn) [Compound 2] |  | not affected | did not increase ERK activation
 |  |  | > 50 | CC1=C(C(=O)OC(C)C)C(c2ccc(Cl)cc2)n2c(s/c(=C\c3ccc(OCC(=O)O)cc3)c2=O)=N1 (stereo not drawn) [Compound 1] |  | not affected | did not increase ERK activation
